# Bioassay records from PubChem BioAssay.
# RORa activator: RORA (human) activation. activation, % at 10 µM. P35398. actives 1.5% (n = 65,000). CHO-K1 Gal4-RORA LBD luciferase reporter, luminescence; percent increase over mock-subtracted basal signal;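 active = activation above the mean of all tested compounds plus 3 SD, cut at about 49% in these data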;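 note: 0% = DMSO-treated RORA cells and 100% = added signal equal to DMSO minus mock-transfected cells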
# M1 antagonist: M1 muscarinic receptor (rat) antagonism. B-score at 10 µM. CHO-M1 cells, Fluo-4 calcium, ACh EC80 antagonist mode; stronger effect = lower value. P08482. actives 3.4% (n = 64,000);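 active = calcium fluorescence response, raw or row-and-column corrected B-score, differing from the plate sample mean either way at a set confidence level, mostly lower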
# D1 allo mod: allosterically modulates the human D1 dopamine receptor; HEK293 D1, CRE-luciferase, dopamine EC30 potentiation; actives deviate in either direction; B-score at 10 µM; actives 5.9% (n = 58,000); AID 641;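 active = luminescence count or its row- and column-corrected plate score outside the 99.7% band of the plate's sample wells, on either side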
# M1 agonist: activates the M1 muscarinic receptor; CHO-M1 cells, Fluo-4 calcium fluorescence, agonist mode; stronger effect = higher value; B-score at 10 µM; actives 3% (n = 64,000); AID 626;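 active = fluorescence rise, raw or as B-score row- and column-corrected plate score, outside the 99.7% band of its plate's samples, either direction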
# SF1 activator: activators of human nuclear receptor SF-1; activation, % at 10 µM; CHO-K1 Gal4-SF-1 LBD luciferase reporter; % increase over DMSO SF-1-specific signal; actives 1.9% (n = 65,000); Q13285;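 active = activation above the mean activation of all tested compounds plus 3 SD, cut at about 50% in these data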
# Target sequence (Q13285 whole entry, looked up, the tested form may be a part): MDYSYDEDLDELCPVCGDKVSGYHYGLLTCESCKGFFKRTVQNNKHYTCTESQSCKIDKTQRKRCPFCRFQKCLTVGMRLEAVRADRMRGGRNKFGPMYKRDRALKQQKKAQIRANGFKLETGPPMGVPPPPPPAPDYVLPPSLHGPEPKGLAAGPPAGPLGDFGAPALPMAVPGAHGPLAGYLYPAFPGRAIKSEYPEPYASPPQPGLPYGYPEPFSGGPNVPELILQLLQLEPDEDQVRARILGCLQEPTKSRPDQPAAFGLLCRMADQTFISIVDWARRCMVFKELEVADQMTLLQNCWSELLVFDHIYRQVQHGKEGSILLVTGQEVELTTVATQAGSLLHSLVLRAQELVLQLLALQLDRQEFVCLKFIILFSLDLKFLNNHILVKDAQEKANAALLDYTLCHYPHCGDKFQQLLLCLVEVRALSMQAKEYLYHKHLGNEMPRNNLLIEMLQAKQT
#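 Test system: transient Gal4-SF-1 LBD reporter, CHO-K1; Amount: 4,000 CHO-K1 cells per well; Doses: 10 µM only; Timing: compound exposure 20 h at 37 °C; Signal: luciferase light emission; Read-out basis: percent activation relative to DMSO median and mock-transfected background; Control set: DMSO negative control and −SF1 background wells; Replicates: one test per compound.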
# HePTP inhibitor: blocks human HePTP tyrosine phosphatase | recombinant HePTP phosphatase activity, OD absorbance | AID 521 | inhibition, % at 20 µM | actives 0.64% (n = 110,000); in the data active = inhibition above about 50%; inconclusive = no clear call, values can overlap the other calls;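 note: plate controls were vehicle for no effect and reference inhibitor for full effect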
# M1 agonist conf: confirmation of rat M1 muscarinic receptor agonists. shares compounds with M1 agonist. CHO-M1 cells, Fluo-4 calcium fluorescence, agonist mode; actives lie on both sides. fluorescence change (max-min) at 10 µM. actives 19% (n = 1,700). AID 1488;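 active = fluorescence change differs from the solvent-only DMSO control mean at a set confidence level in both duplicate runs; inconclusive = differs from solvent-only control mean in just one of two runs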;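 note: an EC20 dose of acetylcholine follows compound addition during the same imaging run; raw fluorescence intensity difference in instrument units with no normalization to controls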
# M4 ag counter: rat M4 muscarinic agonism, M1 counter-screen; shares compounds with M1 agonist; CHO M4/Gqi5 cells, Fluo-4 calcium fluorescence, agonist mode; actives lie on both sides; fluorescence change (max-min) at 10 µM; actives 9% (n = 1,700); AID 1741;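 active = fluorescence change differing from the plate's solvent-only control wells at 99.7% confidence in both duplicates, whether higher or lower; inconclusive = differs from solvent controls in only one of two duplicates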
# Active calls of the source: *; ? = inconclusive; . = not tested or not shown. Shown are actives, neighbours in structure and some others; about 8.2% of the full set was active somewhere.
SMILES,RORa activator,M1 antagonist,D1 allo mod,M1 agonist,SF1 activator,HePTP inhibitor,M1 agonist conf,M4 ag counter
Cc1ccc(C(=O)CC(C(=O)O)c2cn(CCC#N)c3ccccc23)cc1 (stereo not drawn),-22.4,0.0508,-0.0522,-0.446,5.8,-6.4,.,.
COc1ccc(CCNC(=O)c2ccccc2NC(=O)c2ccco2)cc1OC,-6.5,-0.137,0.665,3.97*,-2.1,3.8,?,-77.5*
CC(=O)c1cccc(NC(=O)Oc2ccccc2)c1,3.7,0.0406,1.36,-0.581,-1.1,2.3,.,.
Cc1ccc(Cl)cc1N1CCN(C(=O)C2CCN(S(=O)(=O)c3c(C)nn(C)c3C)CC2)CC1,-5.2,-2.61*,-1.29,8.03*,-16.4,7.4,?,-58.7
CCN(CC)CCNc1nc2c(c(=O)[nH]c(=O)n2C)n1CCOc1ccccc1,-10.0,0.295,0.164,0.507,-10.7,2.3,.,.
COc1ccc(-c2noc(CCC(=O)Nc3ccc4c(c3)OCCO4)n2)cc1,-10.6,-1.98*,-0.734,3.73*,16.2,-5.5,19.7,-10.6
O=C(O)CCn1ccnc1-c1ccccc1,-8.1,-1.56,-0.217,0.000107,1.8,2.8,.,.
O=C(Nc1ccccc1Oc1ccccc1)C(c1ccccc1)c1ccccc1,.,.,.,.,.,-0.7,.,.
CC(=O)c1cccc(NC(=O)CCNS(=O)(=O)c2cccc3nsnc23)c1,-11.8,0.0682,-0.0672,0.809,6.5,-15.0,.,.
O=C(O)Cn1nnc(-c2cccs2)n1,-19.5,-1.09,.,-0.11,-4.1,4.8,.,.
Cc1ccccc1CS(=O)(=O)Cc1ccc(C(=O)N2CCOCC2)o1,11.1,0.238,0.415,0.538,7.4,1.6,.,.
CCc1ccc(-c2cn3nc(C)c(C)nc3n2)cc1,-85.6,1.27,.,7.26*,-81.1,4.8,88.7*,39.5
COc1ccc(C(=O)Nc2ccccc2C(=O)NCc2ccco2)cc1OC,-9.0,-0.871,.,6.63*,7.4,2.8,-2.89,-24.9
COc1ccc(OC)c(C(c2nnnn2C2CCCC2)N2CCN(c3ccccc3)CC2)c1 (stereo not drawn),-28.3,-0.0861,-0.971,-1.66*,-10.2,6.2,-15.7,-51.4
COc1cccc(/C=N/n2cncn2)c1OCC#N,-7.7,-0.348,-0.609,-0.456,3.2,6.1,.,.
O=C(Nc1ccccc1C(=O)N1CCOCC1)c1cccnc1,.,.,.,.,.,-5.4,.,.
CCCNS(=O)(=O)c1ccc(CCC(=O)N2CCCCC2)cc1,-5.8,1.07,-0.361,4.79*,1.1,1.7,?,-49
CCCCCCNc1c(C(=O)OCC)c(=O)[nH]c2ccccc12,-12.0,-0.37,0.908,5.43*,-3.0,7.6,-27.9,-33.3
CCCCOc1ccc(C(=O)NC)cc1,-10.5,0.644,-0.0637,-0.768,-6.8,5.9,.,.
CCOC(=O)c1c(C)oc2c1c(C=NCC1CCCO1)c(O)c1ccccc12 (stereo not drawn),14.6,0.299,0.119,2.9*,-9.4,-7.5,-16,6.4
Cc1cccc(Cn2c(=O)c3c(nc4n3CCN4Cc3ccco3)n(C)c2=O)c1,8.4,0.191,-0.25,-0.55,-11.6,1.5,.,.
CCOC(=O)CNC(=O)CSc1ncnc2c1cnn2-c1ccc(C)cc1,-14.5,0.000357,-3.27,-2.17*,-23.4,8.3,5.29,-18.8
Cc1ccc(OCC(=O)N=Nc2c(O)[nH]c3ccc(Br)cc23)cc1,.,.,.,.,.,12.6,.,.
CC1CCC(NC(=O)c2cc3c(=O)n(C)c4ccccc4c3n2C)CC1 (stereo not drawn),40.6,-0.193,0.0249,3.7*,31.8,-10.6,-7.57,-16.8
COc1cccc(-c2ccc(-c3noc(-c4ccccc4F)n3)c(OC)n2)c1,14.4,0,1.4,15.1*,-10.6,7.0,15.5,-45.8
SMILES,RORa activator,M1 antagonist,D1 allo mod,M1 agonist,SF1 activator,HePTP inhibitor,M1 agonist conf,M4 ag counter
Cc1nc2nc(-c3ccco3)[nH]n2c(=O)c1Cc1ccccc1,-6.7,1.07,-1.06,3.6*,6.3,-1.8,-10.2,-27.1
CS(=O)(=O)N1CCN(CC2CC3C=CC2C3)CC1 (stereo not drawn),-1.1,-6.84*,-0.318,37.3*,-2.0,10.5,208*,-53
CC1CCN(Cn2[nH]c(=O)ccc2=O)CC1,.,.,.,.,.,-4.6,.,.
Cc1cc(=O)oc2cc(OCC(=O)OCc3nnc(-c4ccccc4)o3)ccc12,-10.0,-0.167,0.622,36.7*,6.0,4.9,-4.51,-21
COc1cc(NC(=O)c2ccc(C)c([N+](=O)[O-])c2)ccc1NC(=O)c1ccco1,.,.,.,.,.,4.7,.,.
CCOC(=O)N1CCOCCOCCN(C(=O)OCC)CCOCC1,-16.8,0.514,0.00279,-0.698,-10.2,-1.4,.,.
COc1ccc(OC(=O)c2ccncc2)cc1,-2.8,-0.476,-0.162,-0.854,-13.6,9.7,.,.
CC(=O)c1cc(OC(=O)c2ccncc2)ccc1OC(=O)c1ccncc1,1.1,0.555,-0.278,4.38*,-5.7,6.3,-9.97,-32
O=C1CC(N2CCC(c3nc4ccccc4[nH]3)CC2)C(=O)N1Cc1ccccc1 (stereo not drawn),-5.5,.,0.0514,.,-7.2,-3.7,.,.
Cn1c(=O)c2c(nc(NCc3ccc4c(c3)OCO4)n2Cc2ccccc2)n(C)c1=O,0.3,0.853,.,-1.54,-4.9,-4.6,.,.
c1ccc(-c2nc(N3CCCCC3)nc3ccccc23)cc1,.,.,.,.,.,-12.6,.,.
O=C(Nc1ccccc1)N1CC=C(c2ccc(F)cc2)CC1,65.8*,-3.15*,-0.58,5.41*,38.4,2.8,?,?
CCOC(=O)C1=C(C)NC(C)=C(C(=O)OCC)C1c1ccc(OC)cc1,-13.2,-0.0184,.,1.86*,5.6,3.4,1.27,-22.5
COc1cccc(NC(=O)c2ccccc2-c2nc(-c3ccccc3)no2)c1,-7.8,1.27,-0.7,0.105,11.3,3.2,.,.
CN1CCN(C(=O)CSc2nc(-c3cccs3)cc(-c3cccs3)c2C#N)CC1,-0.4,-1.11,0.813,5.72*,-0.3,6.0,-1.39,-15.5
O=C(CSc1nc2cc(Cl)ccc2s1)c1ccco1,-2.0,0.727,.,-0.541,5.2,1.5,.,.
O=C(NCCCN1CCOCC1)c1c(O)c2ccccc2[nH]c1=O,-24.6,0.0216,.,0.000579,18.6,-3.4,.,.
Cc1ccc(C2C(C#N)=C(N)Oc3nc(-c4ccccc4)[nH]c32)o1 (stereo not drawn),-10.0,-0.14,.,3.48*,2.9,6.9,-23.8*,-34.9
COc1cc(-c2nc3cnccn3c2Nc2ccccc2)ccc1O,8.9,-1.74,-1.92,5.46*,13.3,8.4,-28,-26.4
CCOC(=O)C1CCCN(c2c(NCc3ccco3)c(=O)c2=O)C1 (stereo not drawn),-9.6,-1.06,-0.852,6.13*,1.6,-0.2,-5,-29.8
